From ChEMBL document CHEMBL1828562, “Aryl H-phosphonates 17: (N-aryl)phosphoramidates of pyrimidine nucleoside analogues and their synthesis, selected properties, and anti-HIV activity” (J Med Chem, 2011)
Activity calls are given as the source filed them. The calls are words filed in the database; no cut-off is given here.

Columns and labels:
[1] = system: Human immunodeficiency virus 1; assay: Antiviral activity against HIV1 infected in human CEM-T4 cells assessed as reduction in viral protein p24 production preincubated for 24 hrs measured after 8 days by MTT assay; type: functional, organism-based; conditions: Human immunodeficiency virus 1, CEM-T4
Procedure, shortened: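 CEM-T4 cells, 20000 per well in 200 μL, preincubated 24 h at 37 °C, 5% CO2 in RPMI/10% FCS containing compound at 0,001–20 μM. Cells then inoculated with a known amount of HIV. Viral p24 read after 8 days by the MTT method. Triplicate cultures per concentration.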

[2] = Cytotoxicity against human CEM-T4 cells assessed as cell viability after 7 days by MTT assay; type: cell-based
Procedure, shortened: (§1)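 CEM-T4 cells cultured at 37 °C, 5% CO2 in RPMI/10% FCS containing compound, with neat medium as control. After 7 days, MTT (5 mg/mL solution) added for 3 h at 37 °C. Cells centrifuged, supernatant removed, formazan dissolved in DMSO and read at 560 nm. CC50 and CC90 determined on mock-infected cells.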

[3] = Chemical stability of the compound in RPMI cell culture media assessed as half life at 2 mM; type: physicochemical
Procedure, shortened: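 Compound at 2 mM incubated in RPMI/FBS 9:1 (v/v) at 37 °C. Decomposition followed by HPLC on a C18 column. Half-life calculated from the degradation course.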

[4] = Selectivity index, ratio of CC50 for human CEM-T4 cells to EC50 for HIV1 infected human CEM-T4 cells; type: toxicity, cell-based; conditions: read-out: Ratio CC50/EC50
Procedure, shortened: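 Selectivity index calculated as CC50/EC50, both measured in CEM-T4 cells, and rounded.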

[5] = Chemical stability of the compound in RPMI cell culture media assessed as compound decomposition by HPLC analysis in presence of human MT4 cells; type: ADME, cell-based
Procedure, shortened: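 Compound incubated at 37 °C in RPMI cell culture medium in the presence of MT-4 cells. Degradation rate and decomposition products followed by HPLC on a C18 column.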

[6] = target: Human immunodeficiency virus type 1 reverse transcriptase (Human immunodeficiency virus 1) (UniProt Q72547); assay: Inhibition of HIV1 recombinant reverse transcriptase at <= 3 uM preincubated for 5 mins measured after 1 hr by electrophoresis analysis
Procedure, shortened: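 Recombinant HIV-1 RT preincubated 5 min at 45 °C with compound in 50 mM Tris-HCl pH 8.3, 75 mM KCl, 3 mM MgCl2, 10 mM DTT. Started with dNTPs (50 μM final) and run 60 min at 45 °C. Products resolved on 12% denaturing PAGE and imaged by autoradiography. Fully extended product quantified.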

[7] = Cytotoxicity against human CEM-T4 cells assessed as cell viability at 200 uM after 7 days by MTT assay; type: cell-based; conditions: cem-t4, 168 h; procedure, shortened: as §1
[8] = system: Human immunodeficiency virus 1; assay: Antiviral activity against HIV1 infected in human CEM/TK+ cells assessed as inhibition of virus-induced cytopathogenicity; type: functional, organism-based
[9] = system: Human immunodeficiency virus 1; assay: Antiviral activity against HIV1 infected in human CEM/TK- cells assessed as inhibition of virus-induced cytopathogenicity; type: functional, organism-based
[10] = Dissociation constant, pKa of the compound in aqueous solution; type: physicochemical
[11] = Cytotoxicity against human CEM-T4 cells assessed as cell viability at 50 uM after 7 days by MTT assay; type: cell-based; conditions: cem-t4, 168 h; procedure, shortened: as §1
[12] = Cytotoxicity against human CEM-T4 cells assessed as cell viability at 30 uM after 7 days by MTT assay; type: cell-based; conditions: cem-t4, 168 h; procedure, shortened: as §1

Cc1cn([C@H]2C[C@H](N=[N+]=[N-])[C@@H](COP(=O)(O)O)O2)c(=O)[nH]c1=O [AZIDOTHYMIDINE MONOPHOSPHATE]
EC50 [1]: 10 nM
CC50 at 168 h [2]: 100000 nM
half-life at 2000 µM [3]: 3.6 h
selectivity ratio [4]: 10000

Cc1cn([C@H]2C[C@H](N=[N+]=[N-])[C@@H](CO)O2)c(=O)[nH]c1=O [ZIDOVUDINE]
EC50 [1]: < 2 nM
EC90 [1]: 5 nM
CC50 at 168 h [2]: > 200000 nM
CC90 at 168 h [2]: > 200000 nM
selectivity ratio [4]: > 100000

Cc1cn([C@H]2C[C@H](N=[N+]=[N-])[C@@H](COP(=O)(O)Nc3cccnc3)O2)c(=O)[nH]c1=O
Stability [5]: Stable
EC50 [1]: 2.3 nM
EC90 [1]: 9 nM
inhibition [6]: inactive
Activity [7]: Non-toxic
half-life at 2000 µM [3]: 73.3 h
inhibition [8]: Active
selectivity ratio [4]: > 87000
inhibition [9]: inactive

COc1ccc(N)cc1
pKa [10]: 4.58

Nc1ccccn1 [2-AMINOPYRIDINE]
EC50 [1]: > 20000 nM
EC90 [1]: > 20000 nM
Activity [7]: Non-toxic
selectivity ratio [4]: < 10

CCN(CC)CC.Cc1cn([C@H]2C[C@H](N=[N+]=[N-])[C@@H](COP(=O)(O)Nc3ccc(Cl)cc3)O2)c(=O)[nH]c1=O
EC50 [1]: 20 nM
EC90 [1]: 100 nM
CC50 at 168 h [2]: 290000 nM
CC90 at 168 h [2]: 360000 nM
half-life at 2000 µM [3]: > 120 h
selectivity ratio [4]: 14500
inhibition [9]: inactive

Nc1ccncc1 [DALFAMPRIDINE]
EC50 [1]: > 20000 nM
EC90 [1]: > 20000 nM
pKa [10]: 9.13
Activity [7]: Non-toxic
selectivity ratio [4]: < 10

Nc1ccc(Cl)cc1 [4-CHLOROANILINE]
pKa [10]: 3.99

O=c1ccn([C@H]2CC[C@@H](COP(=O)(O)Nc3ccncc3)O2)c(=O)[nH]1
EC50 [1]: 200 nM
EC90 [1]: 1350 nM
pKa [10]: < 8
half-life at 2000 µM [3]: 32.1 h
selectivity ratio [4]: > 250
Activity [11]: Non-toxic
inhibition [9]: inactive

Nc1cccnc1
EC50 [1]: > 20000 nM
EC90 [1]: > 20000 nM
pKa [10]: 6.03
Activity [7]: Non-toxic
selectivity ratio [4]: < 10

O=c1ccn([C@H]2CC[C@@H](COP(=O)(O)Nc3cccnc3)O2)c(=O)[nH]1
EC50 [1]: > 10000 nM
EC90 [1]: > 10000 nM
Activity [12]: Non-toxic
half-life at 2000 µM [3]: 27.9 h
selectivity ratio [4]: < 3
inhibition [9]: inactive

Cc1cn([C@H]2C[C@H](N=[N+]=[N-])[C@@H](COP(=O)(O)Nc3ccncc3)O2)c(=O)[nH]c1=O
Stability [5]: Stable
EC50 [1]: 1.1 nM
EC90 [1]: 6 nM
pKa [10]: < 8
inhibition [6]: inactive
Activity [7]: Non-toxic
half-life at 2000 µM [3]: > 120 h
inhibition [8]: Active
selectivity ratio [4]: > 182000
inhibition [9]: inactive

O=c1ccn([C@H]2CC[C@@H](COP(=O)(O)Nc3ccccc3)O2)c(=O)[nH]1
inhibition [9]: inactive

CCN(CC)CC.Cc1cn([C@H]2C[C@H](N=[N+]=[N-])[C@@H](COP(=O)(O)Nc3ccccc3)O2)c(=O)[nH]c1=O
EC50 [1]: 600 nM
EC90 [1]: > 10000 nM
CC50 at 168 h [2]: > 200000 nM
CC90 at 168 h [2]: > 200000 nM
half-life at 2000 µM [3]: > 120 h
selectivity ratio [4]: > 300
inhibition [9]: inactive
